Each block holds one compound with its values, some of them ahead of it. Active and inactive are the calls of the source. The calls are words filed in the database; no cut-off is given here.
Columns and labels:
MCF7 [1] = assay: Antiproliferative activity against ER-positive human MCF7 cells assessed as cell viability at 0.1 mM after 72 hrs by MTT assay; type: functional; conditions: MCF7, 72 h, read-out: Activity
How it was run: (§1)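 MCF-7 (ER-positive) cells in DMEM with 2 mM L-glutamine, penicillin/streptomycin and 10% charcoal-treated FCS, seeded at 2500-5000 cells/well. Drugs added 24 h later in serial dilutions from 10 mM DMSO stocks, then exposed 72 h. MTT (500 µg/mL) for 3 h at 37 °C, formazan dissolved in DMSO, A570 read minus A650. Sextuplicates, three experiments.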

[2] = Retardation factor of the compound using CH2Cl2 as solvent system; type: physicochemical
[3] = Retardation factor of the compound using CH2Cl2/MeOH at ratio of 95:5 as solvent system; type: physicochemical
[4] = Retardation factor of the compound using c-hexane/AcOEt at ratio of 6:4 as solvent system; type: physicochemical
RPMI-8226 = assay: Growth inhibition of human RPMI8226 cells after 72 hrs by MTS assay; type: functional; conditions: RPMI-8226, 72 h
How it was run: (§2)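 Myeloma RPMI 8226 and LP-1 cells and prostate PC-3 cells, grown in RPMI 1640 with 2 mM L-glutamine and 10% heat-inactivated FBS, seeded at 2500-5000 cells/well. Drug dilutions added after 24 h. After 72 h, MTS reagent added and A492 read 2 or 3 h later. Run in triplicate, with each experiment done at least twice. GI50 taken relative to vehicle-treated cells.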

MCF7 [5] = assay: Cell cycle arrest in human MCF7 cells assessed as accumulation at G2/M phase at 100 uM after 48 hrs by flow cytometry (reference value: 7%); type: functional
How it was run: (§3)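 MCF-7 cells at 1.3 x 10^5 cells/mL exposed to 100 µM for 48 or 72 h, with DMSO control. Cells fixed in PBS/ethanol (30/70), then 10^4 cells incubated 30 min in PBS/0.2% Triton X-100/1 mM EDTA with propidium iodide (50 µg/mL) and RNase (0.5 mg/mL). Flow cytometry gave % cells per phase, with sub-G1 counted as apoptotic. Mean of two independent experiments.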

LP-1 = assay: Growth inhibition of human LP-1 cells after 72 hrs by MTS assay; type: functional; conditions: LP-1, 72 h; how it was run: as §2
MCF7 [6] = assay: Growth inhibition of ER-positive human MCF7 cells after 72 hrs by MTT assay; type: functional; conditions: MCF7, 72 h; how it was run: as §1
MCF7 [7] = assay: Cell cycle arrest in human MCF7 cells assessed as accumulation at subG1 phase at 100 uM after 72 hrs by flow cytometry (reference value: 9.5%); type: functional; how it was run: as §3
MCF7 [8] = assay: Antiproliferative activity against human MCF7 cells assessed as inhibition of cell proliferation; type: functional, cell-based
MDA-MB-231 [9] = assay: Growth inhibition of ER-negative human MDA-MB-231 cells after 72 hrs by MTT assay; type: functional; conditions: MDA-MB-231, 72 h
How it was run: (§4)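 ER-negative MDA-MB-231 cells and tamoxifen- or Faslodex-resistant MCF-7 cells, grown in DMEM with 10% charcoal-treated FCS and seeded at 2500-5000 cells/well. Drug serial dilutions added after 24 h from 10 mM DMSO stocks. After 72 h, MTT at 500 µg/mL for 3 h at 37 °C, then A570 read minus A650.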

PC-3 = assay: Growth inhibition of human PC3 cells after 72 hrs by MTS assay; type: functional; conditions: PC-3, 72 h; how it was run: as §2
IGROV-1 = assay: Antiproliferative activity against human IGROV1 cells assessed as inhibition of cell proliferation; type: functional, cell-based
MCF7 [10] = assay: Cell cycle arrest in human MCF7 cells assessed as accumulation at S phase at 100 uM after 72 hrs by flow cytometry (reference value: 20.5%); type: functional; how it was run: as §3
Caco-2 = assay: Antiproliferative activity against human Caco2 cells assessed as inhibition of cell proliferation; type: functional, cell-based
MCF7 [11] = assay: Cell cycle arrest in human MCF7 cells assessed as accumulation at G0/G1 phase at 100 uM after 72 hrs by flow cytometry (reference value: 60.5%); type: functional; how it was run: as §3
Ishikawa = assay: Antiproliferative activity against human Ishikawa cells assessed as inhibition of cell proliferation; type: functional, cell-based
MCF7 [12] = assay: Cell cycle arrest in human MCF7 cells assessed as accumulation at subG1 phase at 100 uM after 48 hrs by flow cytometry (reference value: 5%); type: functional; how it was run: as §3
MCF7 [13] = assay: Cell cycle arrest in human MCF7 cells assessed as accumulation at S phase at 100 uM after 48 hrs by flow cytometry (reference value: 6%); type: functional; how it was run: as §3
MDA-MB-231 [14] = assay: Antiproliferative activity against human MDA-MB-231 cells assessed as inhibition of cell proliferation; type: functional, cell-based
MCF7 [15] = assay: Cell cycle arrest in human MCF7 cells assessed as accumulation at G2/M phase at 100 uM after 72 hrs by flow cytometry (reference value: 19%); type: functional; how it was run: as §3
MCF7 [16] = assay: Cell cycle arrest in human MCF7 cells assessed as accumulation at G0/G1 phase at 100 uM after 48 hrs by flow cytometry (reference value: 87%); type: functional; how it was run: as §3
[17] = Retardation factor of the compound using CH2Cl2/AcOEt at ratio of 9:1 as solvent system; type: physicochemical
[18] = molecular target: Heat shock protein HSP 90-beta (Homo sapiens) (UniProt P08238); assay: Inhibition of HSP90 in human MCF7 cells assessed as ER-alpha degradation at 100 uM after 24 hrs by western blot analysis; type: cell-based
How it was run: (§5)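 MCF-7 cells grown to 50% confluence, exposed to 100 µM for 24 h with or without MG132 (5 µM). Lysed in Tris-HCl pH 7.5/NaCl/EGTA/Triton X-100 buffer with phosphatase and protease inhibitors. 20 µg protein run on SDS-PAGE. ERα probed with D12 monoclonal antibody (1 µg/mL, overnight 4 °C), detected by biotin/avidin-peroxidase. Nonspecific band used as loading control; DMSO as vehicle.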

[19] = molecular target: Heat shock protein HSP 90-beta (Homo sapiens) (UniProt P08238); assay: Inhibition of HSP90 in human MCF7 cells assessed as induction of Raf degradation at 100 uM after 24 hrs by western blot analysis; type: cell-based
MCF7 [20] = assay: Ratio of novobiocin GI50 to compound GI50 for human MCF7 cells; type: functional
MCF7 [21] = assay: Growth inhibition of Faslodex-resistant human MCF7 cells after 72 hrs by MTT assay; type: functional; conditions: MCF7, 72 h; how it was run: as §4
[22] = Retardation factor of the compound using Et2O/c-hexane at ratio of 8:2 as solvent system; type: physicochemical
[23] = molecular target: Heat shock protein HSP 90-beta (Homo sapiens) (UniProt P08238); assay: Inhibition of HSP90 in human MCF7 cells assessed as induction of Her2 degradation at 100 uM after 24 hrs by western blot analysis; type: cell-based
MCF7 [24] = assay: Growth inhibition of tamoxifen-resistant human MCF7 cells after 72 hrs by MTT assay; type: functional; conditions: MCF7, 72 h; how it was run: as §4
[25] = molecular target: Heat shock protein HSP 90-beta (Homo sapiens) (UniProt P08238); assay: Inhibition of HSP90 in human MCF7 cells assessed as induction of Cdk4 degradation at 100 uM after 24 hrs by western blot analysis; type: cell-based
[26] = molecular target: Heat shock protein HSP 90-beta (Homo sapiens) (UniProt P08238); assay: Inhibition of HSP90 in human MCF7 cells assessed as ER-alpha degradation at 100 uM after 24 hrs by western blot analysis in presence of proteasome inhibitor MG132; type: cell-based; how it was run: as §5
[27] = Retardation factor of the compound using CH2Cl2/AcOEt at ratio of 95:5 as solvent system; type: physicochemical

Chain of Heat shock protein HSP 90-beta (Homo sapiens) (P08238 whole entry): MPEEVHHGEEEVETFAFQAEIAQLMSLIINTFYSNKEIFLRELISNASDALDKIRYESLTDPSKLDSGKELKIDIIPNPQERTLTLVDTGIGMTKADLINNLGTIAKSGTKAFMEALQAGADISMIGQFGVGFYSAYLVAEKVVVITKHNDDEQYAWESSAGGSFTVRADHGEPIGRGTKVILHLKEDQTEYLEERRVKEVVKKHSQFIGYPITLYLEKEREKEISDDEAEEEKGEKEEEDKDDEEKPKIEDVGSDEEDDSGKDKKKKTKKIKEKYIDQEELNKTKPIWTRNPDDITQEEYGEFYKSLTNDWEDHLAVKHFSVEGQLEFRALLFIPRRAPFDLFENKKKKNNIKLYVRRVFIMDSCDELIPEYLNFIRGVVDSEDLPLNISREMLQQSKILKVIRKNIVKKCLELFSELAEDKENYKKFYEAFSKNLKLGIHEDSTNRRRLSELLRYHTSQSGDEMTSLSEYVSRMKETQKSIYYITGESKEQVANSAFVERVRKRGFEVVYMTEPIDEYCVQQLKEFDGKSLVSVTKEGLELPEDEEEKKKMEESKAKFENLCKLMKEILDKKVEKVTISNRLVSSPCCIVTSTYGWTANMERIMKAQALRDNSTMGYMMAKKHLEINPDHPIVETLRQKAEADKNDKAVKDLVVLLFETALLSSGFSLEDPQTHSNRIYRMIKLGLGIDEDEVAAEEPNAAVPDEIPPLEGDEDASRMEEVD

Rf [2]: 0.27
Compound: COc1ccc(-c2cc3c(OS(=O)(=O)c4ccc(C)cc4)c(NC(=O)c4ccc5c(c4)CCC(C)(C)O5)c(=O)oc3c(C)c2OC)cc1
viability at 100 µM (MCF7 [1]): 89%

Rf [3]: 0.2
Compound: Cc1c(O)ccc2c(NCCN3CCOCC3)c(NC(=O)c3ccc4c(c3)CCC(C)(C)O4)c(=O)oc12
viability at 100 µM (MCF7 [1]): 87%

Rf [4]: 0.39
Compound: Cc1ccc(S(=O)(=O)Oc2c(NC(=O)c3ccc4c(c3)CCC(C)(C)O4)c(=O)oc3c(C)c(O)c(Br)cc23)cc1
viability at 100 µM (MCF7 [1]): 65%

GI50 (RPMI-8226): 5 µM
GI50 (MCF7 [6]): 7 µM
IC50 (MCF7 [8]): 7 µM
GI50 (MDA-MB-231 [9]): 2 µM
GI50 (PC-3): 10 µM
IC50 (Caco-2): 8 µM
IC50 (MDA-MB-231 [14]): 2 µM
Compound: COc1ccc(C(=O)Nc2cc3cc(Br)ccc3n(C)c2=O)cc1
Activity (MCF7 [5]): 48%
GI50 (LP-1): 6.2 µM
Activity (MCF7 [7]): 47%
viability at 100 µM (MCF7 [1]): 10%
IC50 (IGROV-1): 5 µM
Activity (MCF7 [10]): 18.09%
Activity (MCF7 [11]): 40.43%
IC50 (Ishikawa): 2 µM
Activity (MCF7 [12]): 29.5%
Activity (MCF7 [13]): 17.14%
Activity (MCF7 [15]): 41.5%
Activity (MCF7 [16]): 34.81%

GI50 (MCF7 [6]): 64 µM
Rf [17]: 0.28
ER-alpha degradation (active/inactive) [18]: Active
Compound: Cc1c(O)ccc2c(OS(=O)(=O)c3ccc4cccnc4c3)c(NC(=O)c3ccc4c(c3)CCC(C)(C)O4)c(=O)oc12
viability at 100 µM (MCF7 [1]): 22%

GI50 (RPMI-8226): 2.5 µM
inhibition [19]: inactive
GI50 (MCF7 [6]): 6 µM
GI50 (MCF7 [21]): 25 µM
GI50 (MDA-MB-231 [9]): 10 µM
GI50 (PC-3): 25 µM
Rf [22]: 0.14
inhibition [23]: inactive
GI50 (MCF7 [24]): 30 µM
inhibition [25]: inactive
inhibition [26]: inactive
ER-alpha degradation (active/inactive) [18]: Active
Compound: CC(=O)OC[C@H]1O[C@@H](Oc2ccc3c(OS(=O)(=O)c4ccc(C)cc4)c(NC(=O)c4ccc5c(c4)CCC(C)(C)O5)c(=O)oc3c2C)[C@H](OC(C)=O)[C@@H](OC(C)=O)[C@@H]1OC(C)=O
Activity (MCF7 [5]): 55%
GI50 (LP-1): 5 µM
Ratio (MCF7 [20]): 40
Activity (MCF7 [7]): 27%
viability at 100 µM (MCF7 [1]): 10%
Activity (MCF7 [10]): 9.5%
Activity (MCF7 [11]): 30%
Activity (MCF7 [12]): 13%
Activity (MCF7 [13]): 5.5%
Activity (MCF7 [15]): 60%
Activity (MCF7 [16]): 40%

Rf [22]: 0.17
Compound: CC(=O)OC[C@H]1O[C@@H](Oc2ccc3c(N)c(NC(=O)c4ccc5c(c4)CCC(C)(C)O5)c(=O)oc3c2C)[C@H](OC(C)=O)[C@@H](OC(C)=O)[C@@H]1OC(C)=O
viability at 100 µM (MCF7 [1]): 71%

Rf [17]: 0.23
Compound: Cc1c(O)ccc2c(OS(=O)(=O)c3cccs3)c(NC(=O)c3ccc4c(c3)CCC(C)(C)O4)c(=O)oc12
viability at 100 µM (MCF7 [1]): 62%

Rf [27]: 0.48
Compound: COc1cc(C#Cc2cc3c(OS(=O)(=O)c4ccc(C)cc4)c(NC(=O)c4ccc5c(c4)CCC(C)(C)O5)c(=O)oc3c(C)c2OC)cc(OC)c1OC
viability at 100 µM (MCF7 [1]): 92%
